The results in this text go back to ChEMBL document CHEMBL4007405 (J Med Chem, 2017).

For data set [1], the target named is T1, Lethal factor (Bacillus anthracis) (UniProt P15917).
T1 sequence (whole entry): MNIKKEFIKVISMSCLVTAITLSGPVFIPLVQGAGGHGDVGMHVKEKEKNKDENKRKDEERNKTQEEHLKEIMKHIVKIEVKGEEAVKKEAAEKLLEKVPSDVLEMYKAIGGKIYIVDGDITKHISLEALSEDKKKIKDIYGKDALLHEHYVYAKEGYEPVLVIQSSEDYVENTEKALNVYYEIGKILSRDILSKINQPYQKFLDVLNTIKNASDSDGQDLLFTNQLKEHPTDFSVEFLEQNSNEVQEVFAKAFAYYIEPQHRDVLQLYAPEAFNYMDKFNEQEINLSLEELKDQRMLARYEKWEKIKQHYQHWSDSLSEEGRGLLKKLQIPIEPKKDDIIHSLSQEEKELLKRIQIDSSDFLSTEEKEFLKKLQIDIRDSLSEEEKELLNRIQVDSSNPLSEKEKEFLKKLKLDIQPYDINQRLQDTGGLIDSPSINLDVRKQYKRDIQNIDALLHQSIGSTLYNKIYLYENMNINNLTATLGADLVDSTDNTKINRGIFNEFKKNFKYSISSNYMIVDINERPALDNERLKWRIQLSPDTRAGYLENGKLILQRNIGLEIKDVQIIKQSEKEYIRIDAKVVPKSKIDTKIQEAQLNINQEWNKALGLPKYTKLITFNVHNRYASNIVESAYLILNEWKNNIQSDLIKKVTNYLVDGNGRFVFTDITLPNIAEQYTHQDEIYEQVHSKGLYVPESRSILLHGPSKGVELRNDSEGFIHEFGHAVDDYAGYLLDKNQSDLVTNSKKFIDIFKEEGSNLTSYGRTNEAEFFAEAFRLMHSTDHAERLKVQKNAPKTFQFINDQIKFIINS
Put plainly: Inhibition of Bacillus anthracis lethal factor protease up to 10 uM preincubated for 30 mins prior to addition of substrate containing fluorescent proteins CyPet and YPet measured every 2 mins for 3 hrs by FRET assay. An outline of the steps: (§1)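 Preincubated with peptide from 1 nM to 10 μM for 30 min at room temperature. CyPet–YPet substrate (LF consensus sequence with (GGS)6 linkers) then added to a final 10 nM. FRET read every 2 min for 3 h with excitation at 405 nm and emission ratio It/I0 at 535 nm. Initial velocities fitted to log(inhibitor)–response with variable Hill slope. Run in triplicate.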

Data set [2] has as its target Disintegrin and metalloproteinase domain-containing protein 17 (Homo sapiens) (UniProt P78536). Briefly: Inhibition of recombinant human glycosylated his-tagged TACE catalytic domain (233 to 477 residues) assessed as inhibition of proteolytic activity preincubated for 30 mins prior to addition of Mca-Pro-Leu-Ala-Gln-Ala-Val-Dpa-Arg-Ser-Ser-Ser-Arg-NH2 as substrate measured every 2 mins for 3 hrs by fluorescence analysis. Put shortly:
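TACE catalytic domain (233-477) at 2 nM in 2.5 μM ZnCl2, 25 mM Tris-HCl, pH 8.0. Preincubated with peptide from 1 nM to 10 μM for 30 min at room temperature. Fluorogenic Mca/Dpa substrate then added to a final 3 μM. Fluorescence read every 2 min for 3 h (excitation 320 nm, emission 405 nm). Initial velocities fitted to log(inhibitor)–response with variable Hill slope.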

The subject of a further data set is HeLa. Put plainly: Cytotoxicity against human HeLa cells up to 100 uM after 48 hrs by MTT assay. Format: cell-based. Put shortly:
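HeLa cells grown in DMEM with 10% FBS, penicillin and streptomycin at 37° C, 5% CO2. About 3 × 10^3 cells per well were seeded for 24 h, washed with PBS, then exposed to peptides in DMEM/10% FBS for 48 h at 37° C. MTT was added for 2 h and formazan dissolved in DMSO. Absorbance read at 595 nm with 670 nm background subtracted.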
For orientation: Formazan colour is commonly taken as a measure of viable cells.

Data set [3] has as its target T2, Lethal factor (Bacillus anthracis, UniProt P15917).
T2 sequence (P15917 whole entry): T1 sequence (whole entry)

Data set [4] deals with T1, Lethal factor (Bacillus anthracis). Put plainly: (§2) Inhibition of Bacillus anthracis lethal factor protease preincubated for 30 mins prior to addition of substrate containing fluorescent proteins CyPet and YPet measured every 2 mins for 3 hrs by FRET assay. Put shortly:
as §1

Data set [5] deals with T2, Lethal factor. The description is as §2. An outline of the steps: as §1

pIC50: −log10 of the molar value. Calls of active or inactive are those of the source. No cut-off for these calls is given here. Positions of bridges follow the written chain, without caps; N, C: chain ends. Residues, ends and D or L forms follow the SMILES beside them.

Sequence of Disintegrin and metalloproteinase domain-containing protein 17 (Homo sapiens) (P78536 whole entry, the tested form may be a part): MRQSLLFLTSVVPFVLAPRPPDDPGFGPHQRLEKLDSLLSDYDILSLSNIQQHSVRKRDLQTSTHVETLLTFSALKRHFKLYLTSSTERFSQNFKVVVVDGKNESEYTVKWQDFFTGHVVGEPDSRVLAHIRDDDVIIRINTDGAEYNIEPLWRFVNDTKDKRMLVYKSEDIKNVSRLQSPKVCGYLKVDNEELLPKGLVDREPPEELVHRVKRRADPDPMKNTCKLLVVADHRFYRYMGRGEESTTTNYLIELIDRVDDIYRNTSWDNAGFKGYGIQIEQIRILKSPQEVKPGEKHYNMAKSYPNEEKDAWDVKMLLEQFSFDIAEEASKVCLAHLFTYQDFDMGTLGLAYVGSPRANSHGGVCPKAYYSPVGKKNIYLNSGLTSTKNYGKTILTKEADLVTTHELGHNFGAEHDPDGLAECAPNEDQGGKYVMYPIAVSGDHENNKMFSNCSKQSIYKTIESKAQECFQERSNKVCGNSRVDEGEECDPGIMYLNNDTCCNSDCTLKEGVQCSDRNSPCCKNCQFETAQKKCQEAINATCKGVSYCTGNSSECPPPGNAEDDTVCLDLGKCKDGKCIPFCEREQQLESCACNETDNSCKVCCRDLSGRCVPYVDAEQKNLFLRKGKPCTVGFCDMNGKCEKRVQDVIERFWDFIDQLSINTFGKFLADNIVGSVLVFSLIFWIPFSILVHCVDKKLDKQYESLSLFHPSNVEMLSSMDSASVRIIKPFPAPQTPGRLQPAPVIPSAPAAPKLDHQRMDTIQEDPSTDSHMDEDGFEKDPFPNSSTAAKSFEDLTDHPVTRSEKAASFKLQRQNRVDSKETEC

Turning to `CC[C@H](C)[C@@H]1NC(=O)[C@H](CS)NC(=O)[C@H](CCCNC(=N)N)NC(=O)[C@H](CS)NC(=O)[C@H](C(C)C)NC(=O)CNC(=O)[C@H](CCCNC(=N)N)NC(=O)[C@H](CCCNC(=N)N)NC(=O)[C@H](CS)NC(=O)[C@H](CC(C)C)NC(=O)[C@H](CS)NC(=O)[C@H](CCCNC(=N)N)NC(=O)[C@H](CS)NC(=O)[C@H](Cc2ccccc2)NC(=O)CNC(=O)[C@H](CCCNC(=N)N)NC(=O)[C@H]([C@@H](C)O)NC(=O)[C@H](CS)NC1=O` (cyclo(CICTRGFCRCLCRRGVCR)), in data set [1], the inhibition result is “inactive”.
Broadly, the pIC50 is the IC50 on a negative log10 scale, so that one unit is a factor of ten. A low value points to a high IC50. On to `CC[C@H](C)[C@@H]1NC(=O)[C@@H]2CSSC[C@H](NC(=O)[C@H](CCCNC(=N)N)NC(=O)[C@@H]3CSSC[C@H](NC1=O)C(=O)N[C@@H]([C@@H](C)O)C(=O)N[C@@H](CCCNC(=N)N)C(=O)NCC(=O)N[C@@H](Cc1ccccc1)C(=O)N3)C(=O)N[C@@H](CC(C)C)C(=O)N[C@H]1CSSC[C@H](NC(=O)[C@H](C(C)C)NC(=O)CNC(=O)[C@H](CCCNC(=N)N)NC(=O)[C@H](CCCNC(=N)N)NC1=O)C(=O)N[C@@H](CCCNC(=N)N)C(=O)N2` (cyclo(GFCRCLCRRGVCRCICTR); disulfide 3-16, 5-14, 7-12), for which the inhibition result in data set [2] and in data set [4] was “Dose-dependent effect” each time. For the same molecule, the Activity result in the data set on HeLa is “Non-Toxic”. Further, the negative logarithm of the IC50 (pIC50) is 5.98 against Lethal factor [3] and 6.41 against Lethal factor [5].
